# From ChEMBL document CHEMBL1151452, “Novel trypanocidal analogs of 5'-(methylthio)-adenosine” (Antimicrob Agents Chemother, 2008)
# Activity calls are given as the source filed them. The calls are words filed in the database; no cut-off is given here.
# Experiments:
# [1] = test system: Trypanosoma brucei brucei; test: Antitrypanosomal activity against bloodstream form of Trypanosoma brucei brucei LAB 110 EATRO after 48 hrs by Z1 zoulter counter; format: functional, organism-based; conditions: for IC50: Trypanosoma brucei, LAB 110 EATRO, 48 h
# Outline: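 Bloodstream forms were grown axenically in HMI-18 (IMDM with 1 μM hypoxanthine and 20% horse serum). Compounds were dissolved in water or DMSO, with final DMSO ≤0.3%. […] Parasites were counted by Coulter counter.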
# [2] = test system: Trypanosoma brucei brucei; test: Activity at bloodstream Trypanosoma brucei brucei 5'-deoxy-5'-(methylthio)-adenosine phosphorylase by spectrophotometry relative to control; set-up: concentration or dose not given beside the values; conditions: LAB 110 EATRO
# Outline: (§1)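 Enzyme was a cell-free extract of bloodstream trypanosomes harvested from rats. It was prepared by freeze-thawing three times in dry ice-methanol, spinning at 5,000 × g for 10 min, and dialysing 1 h (0.05 M Tris-HCl, 0.1 mM EDTA, 1 mM 2-mercaptoethanol, pH 7.4) to remove phosphate. The mix held 0 or 50 mM potassium phosphate pH 7.4, xanthine oxidase and 25–500 μM substrate. Adenine-derived 2,8-dihydroxyadenine was read at 305 nm over 1 h at 37°C. Activity is expressed relative to MTA.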
# [3] = test system: Trypanosoma brucei brucei; test: Activity at bloodstream Trypanosoma brucei brucei 5'-deoxy-5'-(methylthio)-adenosine phosphorylase by spectrophotometry in presence of 50 mM PO4- relative to control; conditions: LAB 110 EATRO; outline: as §1
# [4] = test system: Trypanosoma brucei rhodesiense; test: Growth stimulation of pentamidine and melarsoprol-resistant bloodstream form of Trypanosoma brucei rhodesiense isolate KETRI 243 at 100 uM after 48 hrs by Z1 zoulter counter
# Mus musculus = species: Mus musculus; test: Activity at mouse liver 5'-deoxy-5'-(methylthio)-adenosine phosphorylase; set-up: concentration or dose not given beside the values
# [5] = test system: Trypanosoma brucei brucei; test: Growth stimulation of diamidine and melarsoprol-resistant bloodstream form of Trypanosoma brucei brucei isolate KETRI 243-As10-3 at 100 uM after 48 hrs by Z1 zoulter counter; format: functional, organism-based
Structure (SMILES),IC50 [1] [µM],Activity [2] [%],Activity [3] [%],also measured
CC(=O)OCCSC[C@H]1O[C@@H](n2cnc3c(C)ncnc32)[C@H](OC(C)=O)[C@@H]1OC(C)=O,9.3,–,–,–
Nc1ncnc2c1ncn2[C@@H]1O[C@H](CSCCO)[C@@H](O)[C@H]1O,0.54,100,96,–
CNC[C@H]1O[C@@H](n2cnc3c(N)ncnc32)[C@H](O)[C@@H]1O,> 100,0,4,–
Nc1ncnc2c1ncn2[C@@H]1O[C@H](CSCCO)C[C@H]1O,12.5,37.8,39.4,–
CC(=O)OCCSC[C@H]1O[C@@H](n2ccc3c(N)ncnc32)[C@H](OC(C)=O)[C@@H]1OC(C)=O,0.145,–,–,–
Nc1ncnc2c1ncn2COCCSCCO,64,78,56,–
NCCSC[C@H]1O[C@@H](n2cnc3c(N)ncnc32)[C@H](O)[C@@H]1O,> 100,–,–,Activity [4]: Active
NC(=O)c1ncn([C@@H]2O[C@H](CSCCO)[C@@H](O)[C@H]2O)n1,–,70,61,Activity [4]: Active; inhibition (INH) [1]: 9%
COC(=O)CSC[C@H]1O[C@@H](n2cnc3c(N)ncnc32)[C@H](O)[C@@H]1O,130,34,84,–
Nc1nc(F)nc2c1ncn2[C@@H]1O[C@H](CSCCO)[C@@H](O)[C@H]1O,1.9,106,148,–
Cc1ncnc2c1ncn2[C@@H]1O[C@H](CSCCO)[C@@H](O)[C@H]1O,24.5,25,2,–
CCCSC[C@H]1O[C@@H](n2cnc3c(N)ncnc32)[C@H](O)[C@@H]1O,46,26,57.5,Activity (Mus musculus): 100%
CC(=O)O[C@@H]1[C@H](OC(C)=O)[C@@H](CSCCF)O[C@H]1n1cnc2c(N)ncnc21,0.83,–,–,–
CC(=O)OCCSC[C@H]1O[C@@H](n2cnc3c(F)ncnc32)[C@H](OC(C)=O)[C@@H]1OC(C)=O,> 100,–,–,–
CSC[C@H]1O[C@@H](n2ccc3c(N)ncnc32)[C@H](O)[C@@H]1O,67,0,0,–
Nc1ncnc2c1ccn2[C@@H]1O[C@H](CSCCO)[C@@H](O)[C@H]1O,0.042,0,0,–
OCCSC[C@H]1O[C@@H](n2cnc3c(O)ncnc32)[C@H](O)[C@@H]1O,> 100,0,0,–
Nc1ncnc2c1nnn2[C@@H]1O[C@H](CSCCO)[C@@H](O)[C@H]1O,7,–,–,–
CC(=O)OCCSC[C@H]1O[C@@H](n2cnc(C(N)=O)n2)[C@H](OC(C)=O)[C@@H]1OC(C)=O,26.5,–,–,–
CC(=O)OCCSC[C@@H]1C[C@@H](OC(C)=O)[C@H](n2cnc3c(N)ncnc32)O1,0.64,–,–,–
CC(=O)OCCSC[C@H]1O[C@@H](n2cnc3c(N)ncnc32)C[C@@H]1OC(C)=O,22,–,–,–
OCCSC[C@H]1O[C@@H](n2cnc3c(F)ncnc32)[C@H](O)[C@@H]1O,> 100,60,42,–

Structure (SMILES),IC50 [1] [µM],Activity [2] [%],Activity [3] [%],also measured
Nc1ncnc2c1ncn2[C@@H]1O[C@H](CSCCCO)[C@@H](O)[C@H]1O,170,27.4,72.5,–
Nc1ncnc2c1ncn2[C@H]1CC[C@@H](CSCCO)O1,100,18,17,–
CC(=O)OCCSC[C@H]1O[C@@H](n2cnc3c(N)ncnc32)[C@H](OC(C)=O)[C@@H]1OC(C)=O,0.32,–,–,–
Nc1ncnc2c1ncn2C[C@H](O)CSCCO,60,–,–,–
CSC[C@H]1O[C@@H](n2ccc3c(NC(C)=O)ncnc32)[C@H](OC(C)=O)[C@@H]1OC(C)=O,46,–,–,–
Nc1ncnc2c1ncn2[C@@H]1O[C@H](CSCCF)[C@@H](O)[C@H]1O,0.2,29.3,75.3,Activity (Mus musculus): 64%
Nc1ncnc2c([C@@H]3N[C@H](CSCCO)[C@@H](O)[C@H]3O)c[nH]c12,> 10,–,–,–
OCCSC[C@H]1O[C@@H](n2cnc3c2ncn2ccnc32)[C@H](O)[C@@H]1O,> 100,62,56,–
Nc1nc(N)c2ncn([C@@H]3O[C@H](CSCCO)[C@@H](O)[C@H]3O)c2n1,3.9,18,29,–
Nc1ncnc2c1ncn2[C@@H]1O[C@H](CSCCCF)[C@@H](O)[C@H]1O,120,31.3,47.5,Activity (Mus musculus): 64%
Nc1ncnc2c1ncn2[C@H]1C[C@H](O)[C@@H](CSCCO)O1,> 100,81,100,Activity [5]: Active
OCCSC[C@H]1O[C@@H](n2cnc3cncnc32)[C@H](O)[C@@H]1O,34,4,11,–
CC(=O)OCCSC[C@H]1O[C@@H](n2cnc3cncnc32)[C@H](OC(C)=O)[C@@H]1OC(C)=O,3.65,–,–,–
CC(=O)OCCSC[C@H]1O[C@@H](n2cnc3c(N)nc(N)nc32)[C@H](OC(C)=O)[C@@H]1OC(C)=O,12.5,–,–,–
CC(=O)OCCSC[C@H]1O[C@@H](n2cnc3c(N)nc(F)nc32)[C@H](OC(C)=O)[C@@H]1OC(C)=O,2.75,–,–,–
CC(=O)OCCSC[C@H]1O[C@@H](n2cnc3c2ncn2ccnc32)[C@H](OC(C)=O)[C@@H]1OC(C)=O,35,–,–,–
CCSC[C@H]1O[C@@H](n2cnc3c(N)ncnc32)[C@H](O)[C@@H]1O,–,26.9,76.2,Activity (Mus musculus): 100%
CSC[C@H]1O[C@@H](n2cnc3c(N)ncnc32)[C@H](O)[C@@H]1O [METHYLTHIOADENOSINE],100,100,100,Activity (Mus musculus): 100%
NCCCSC[C@H]1O[C@@H](n2cnc3c(N)ncnc32)[C@H](O)[C@@H]1O,> 100,60,46,–
CC(=O)OCCSC[C@H](COC(C)=O)O[C@H](COC(C)=O)n1cnc2c(N)ncnc21,5.3,–,–,–
Nc1ncnc2c1ncn2C[C@@H](O)CSCCO,> 100,–,–,–
Nc1ncnc2c1ncn2[C@@H](CO)O[C@@H](CO)CSCCO,14,0,44,–
